Experiments:
Type in all cases: functional
[1] = tested on: A498; experiment: Antiproliferative activity against human A498 cells after 48 hrs by sulforhodamine B assay; conditions: A498, 48 h
How it was run: (§1)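 Cells grown in RPMI 1640 with 5% FBS and 2 mM L-glutamine, plated at 5000–40,000 cells/well and preincubated 24 h at 37 °C, 5% CO2. Five drug concentrations (10-fold or ½-log dilutions from DMSO stocks) applied for 48 h. TCA-fixed (final 10% adherent, 16% suspension), SRB-stained, A515 read. Growth versus time-zero and control wells gave GI50, TGI, LC50.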

[2] = tested on: LOX IMVI; experiment: Antiproliferative activity against human LOXIMVI cells after 48 hrs by sulforhodamine B assay; how it was run: as §1
[3] = tested on: SF-268; experiment: Antiproliferative activity against human SF268 cells after 48 hrs by sulforhodamine B assay; conditions: SF-268, 48 h; how it was run: as §1
[4] = tested on: M14; experiment: Antiproliferative activity against human M14 cells after 48 hrs by sulforhodamine B assay; conditions: M14, 48 h; how it was run: as §1
[5] = tested on: KM12; experiment: Antiproliferative activity against human KM12 cells after 48 hrs by sulforhodamine B assay; conditions: KM12, 48 h; how it was run: as §1
[6] = tested on: TK-10; experiment: Antiproliferative activity against human TK10 cells after 48 hrs by sulforhodamine B assay; conditions: TK-10, 48 h
How it was run: (§2)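 Cells in RPMI 1640 with 5% FBS and 2 mM L-glutamine were seeded at 5000–40,000/well according to doubling time and preincubated 24 h at 37 °C in 5% CO2. Time-zero plates were TCA-fixed when drug was added. Five 10-fold or ½-log dilutions from DMSO stocks were added for 48 h. After SRB staining, A515 was read and GI50 derived from [(Ti−Tz)/(C−Tz)]×100 = 50.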

[7] = tested on: NCI-H23; experiment: Antiproliferative activity against human NCI-H23 cells after 48 hrs by sulforhodamine B assay; conditions: NCI-H23, 48 h; how it was run: as §1
[8] = tested on: SNB-19; experiment: Antiproliferative activity against human SNB19 cells after 48 hrs by sulforhodamine B assay; conditions: SNB-19, 48 h; how it was run: as §1
[9] = tested on: HOP-62; experiment: Antiproliferative activity against human HOP62 cells after 48 hrs by sulforhodamine B assay; conditions: HOP-62, 48 h; how it was run: as §1
[10] = tested on: UACC-257; experiment: Antiproliferative activity against human UACC257 cells after 48 hrs by sulforhodamine B assay; conditions: UACC-257, 48 h; how it was run: as §2
[11] = tested on: OVCAR-4; experiment: Antiproliferative activity against human OVCAR4 cells after 48 hrs by sulforhodamine B assay; conditions: OVCAR-4, 48 h; how it was run: as §1
[12] = Antiproliferative activity against human EKVX cells after 48 hrs by sulforhodamine B assay; how it was run: as §1
[13] = tested on: MDA-MB-468; experiment: Antiproliferative activity against human MDA-MB-468 cells after 48 hrs by sulforhodamine B assay; conditions: MDA-MB-468, 48 h; how it was run: as §1
[14] = tested on: U-251; experiment: Antiproliferative activity against human U251 cells after 48 hrs by sulforhodamine B assay; conditions: U-251, 48 h; how it was run: as §2
[15] = tested on: OVCAR-8; experiment: Antiproliferative activity against human OVCAR8 cells after 48 hrs by sulforhodamine B assay; conditions: OVCAR-8, 48 h; how it was run: as §1
[16] = tested on: HL-60; experiment: Antiproliferative activity against human HL60 (TB) cells after 48 hrs by sulforhodamine B assay; conditions: HL-60, 48 h
How it was run: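 NCI 60-cell panel protocol: cells in RPMI 1640 with 5% FBS and 2 mM L-glutamine, plated 24 h at 37 °C/5% CO2 before dosing. Compounds dissolved in DMSO and tested at five concentrations (10-fold or ½ log serial dilutions) for 48 h. Suspension cells fixed with 80% TCA (final 16%), SRB stained, absorbance at 515 nm. GI50 derived from time-zero-corrected growth.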

[17] = tested on: K562; experiment: Antiproliferative activity against human K562 cells after 48 hrs by sulforhodamine B assay; conditions: K562, 48 h; how it was run: as §1
[18] = tested on: SN12C; experiment: Antiproliferative activity against human SN12C cells after 48 hrs by sulforhodamine B assay; how it was run: as §1
[19] = tested on: MCF7; experiment: Antiproliferative activity against human MCF7 cells after 48 hrs by sulforhodamine B assay; conditions: MCF7, 48 h; how it was run: as §1
[20] = tested on: PC-3; experiment: Antiproliferative activity against human PC3 cells after 48 hrs by sulforhodamine B assay; conditions: PC-3, 48 h; how it was run: as §1
[21] = Antiproliferative activity against human Hs 578T cells after 48 hrs by sulforhodamine B assay; how it was run: as §1
[22] = tested on: SF-539; experiment: Antiproliferative activity against human SF539 cells after 48 hrs by sulforhodamine B assay; conditions: SF-539, 48 h; how it was run: as §1
[23] = tested on: OVCAR-3; experiment: Antiproliferative activity against human OVCAR3 cells after 48 hrs by sulforhodamine B assay; conditions: OVCAR-3, 48 h; how it was run: as §1
[24] = tested on: NCI-H226; experiment: Antiproliferative activity against human NCI-H226 cells after 48 hrs by sulforhodamine B assay; conditions: NCI-H226, 48 h; how it was run: as §1
[25] = tested on: ACHN; experiment: Antiproliferative activity against human ACHN cells after 48 hrs by sulforhodamine B assay; how it was run: as §1
[26] = tested on: CAKI-1; experiment: Antiproliferative activity against human CAKI-1 cells after 48 hrs by sulforhodamine B assay; conditions: CAKI-1, 48 h; how it was run: as §1
[27] = tested on: NCI-H460; experiment: Antiproliferative activity against human NCI-H460 cells after 48 hrs by sulforhodamine B assay; conditions: NCI-H460, 48 h; how it was run: as §1
[28] = tested on: NCI-H522; experiment: Antiproliferative activity against human NCI-H522 cells after 48 hrs by sulforhodamine B assay; conditions: NCI-H522, 48 h; how it was run: as §1
[29] = read-out: pLC50 (the source's name) (converted)

SMILES: CN1CCN(CCCn2c(=O)c3sc4ncccc4c3n3nnc(-c4ccccc4)c23)CC1
- GI50 [1]: 158 nM
- LC50 [1]: 21.9 µM
- TGI ([1]; read-out: pTGI (converted)): 9.33 µM
- GI50 [2]: 5.37 µM
- CC50 [2, 29]: 25.1 µM
- TGI ([2]; read-out: pTGI (converted)): 11.5 µM
- GI50 [3]: 6.46 µM
- LC50 [3]: 26.9 µM
- TGI ([3]; read-out: pTGI (converted)): 13.2 µM
- GI50 [4]: 2140 nM
- LC50 [4]: 20.9 µM
- TGI ([4]; read-out: pTGI (converted)): 7.41 µM
- GI50 [5]: 4.27 µM
- LC50 [5]: 24.5 µM
- TGI ([5]; read-out: pTGI (converted)): 10.7 µM
- GI50 [6]: 6.92 µM
- LC50 [6]: 26.9 µM
- TGI ([6]; read-out: pTGI (converted)): 13.5 µM
- GI50 [7]: 8.13 µM
- LC50 [7]: 28.8 µM
- TGI ([7]; read-out: pTGI (converted)): 15.5 µM
- GI50 [8]: 8.32 µM
- LC50 [8]: 29.5 µM
- TGI ([8]; read-out: pTGI (converted)): 15.8 µM
- GI50 [9]: 8.13 µM
- LC50 [9]: 28.8 µM
- TGI ([9]; read-out: pTGI (converted)): 15.5 µM
- GI50 [10]: 2290 nM
- LC50 [10]: 20.4 µM
- TGI ([10]; read-out: pTGI (converted)): 7.59 µM
- GI50 [11]: 7.24 µM
- LC50 (concentration killing 50% of cells) [11]: 26.9 µM
- TGI ([11]; read-out: pTGI (converted)): 14.1 µM
- GI50 [12]: 6.46 µM
- LC50 [12]: 27.5 µM
- TGI ([12]; read-out: pTGI (converted)): 13.2 µM
- GI50 [13]: 6.92 µM
- LC50 [13]: 28.2 µM
- TGI ([13]; read-out: pTGI (converted)): 13.8 µM
- GI50 [14]: 5.25 µM
- LC50 [14]: 24 µM
- TGI ([14]; read-out: pTGI (converted)): 11.2 µM
- GI50 [15]: 7.76 µM
- LC50 [15]: 30.2 µM
- TGI ([15]; read-out: pTGI (converted)): 15.5 µM
- GI50 [16]: 794 nM
- CC50 [16, 29]: 3.8 µM
- TGI ([16]; read-out: pTGI (converted)): 1740 nM
- GI50 [17]: 871 nM
- LC50 (concentration killing 50% of cells) [17]: 4.79 µM
- TGI ([17]; read-out: pTGI (converted)): 2040 nM
- GI50 [18]: 7.24 µM
- LC50 [18]: 28.2 µM
- TGI ([18]; read-out: pTGI (converted)): 14.1 µM
- GI50 [19]: 7.76 µM
- LC50 [19]: 29.5 µM
- TGI ([19]; read-out: pTGI (converted)): 15.1 µM
- GI50 [20]: 6.31 µM
- LC50 [20]: 28.8 µM
- TGI ([20]; read-out: pTGI (converted)): 13.5 µM
- GI50 [21]: 6.46 µM
- LC50 [21]: 39.8 µM
- TGI ([21]; read-out: pTGI (converted)): 16.2 µM
- GI50 [22]: 5.75 µM
- LC50 [22]: 30.9 µM
- TGI ([22]; read-out: pTGI (converted)): 13.5 µM
- GI50 [23]: 2290 nM
- LC50 [23]: 20.4 µM
- TGI ([23]; read-out: pTGI (converted)): 7.59 µM
- GI50 [24]: 7.41 µM
- LC50 [24]: 31.6 µM
- TGI ([24]; read-out: pTGI (converted)): 15.1 µM
- GI50 [25]: 8.13 µM
- LC50 (50% lethal concentration) [25]: 27.5 µM
- TGI ([25]; read-out: pTGI (converted)): 15.1 µM
- GI50 [26]: 6.17 µM
- CC50 [26, 29]: 27.5 µM
- TGI ([26]; read-out: pTGI (converted)): 12.9 µM
- GI50 [27]: 6.92 µM
- LC50 [27]: 26.9 µM
- TGI ([27]; read-out: pTGI (converted)): 13.8 µM
- GI50 [28]: 7.24 µM
- LC50 [28]: 28.8 µM
- TGI ([28]; read-out: pTGI (converted)): 14.5 µM

Source: ChEMBL document CHEMBL2346608, “New annelated thieno[2,3-e][1,2,3]triazolo[1,5-a]pyrimidines, with potent anticancer activity, designed through VLAK protocol” (2013)
